From BindingDB's records for doi:10.1016/j.ejmech.2011.01.042 (Ludwig-Maximilians-University Munich, 2011)
Where a name gives a salt, the structure may show the parent alone.

Tests used:
[1] = target: T1, Sodium- and chloride-dependent GABA transporter 2 (Mus musculus, UniProt P31649); assay: Inhibition of mouse GAT2-mediated [3H]GABA uptake expressed in human HEK cells
T1 sequence (P31649 whole entry): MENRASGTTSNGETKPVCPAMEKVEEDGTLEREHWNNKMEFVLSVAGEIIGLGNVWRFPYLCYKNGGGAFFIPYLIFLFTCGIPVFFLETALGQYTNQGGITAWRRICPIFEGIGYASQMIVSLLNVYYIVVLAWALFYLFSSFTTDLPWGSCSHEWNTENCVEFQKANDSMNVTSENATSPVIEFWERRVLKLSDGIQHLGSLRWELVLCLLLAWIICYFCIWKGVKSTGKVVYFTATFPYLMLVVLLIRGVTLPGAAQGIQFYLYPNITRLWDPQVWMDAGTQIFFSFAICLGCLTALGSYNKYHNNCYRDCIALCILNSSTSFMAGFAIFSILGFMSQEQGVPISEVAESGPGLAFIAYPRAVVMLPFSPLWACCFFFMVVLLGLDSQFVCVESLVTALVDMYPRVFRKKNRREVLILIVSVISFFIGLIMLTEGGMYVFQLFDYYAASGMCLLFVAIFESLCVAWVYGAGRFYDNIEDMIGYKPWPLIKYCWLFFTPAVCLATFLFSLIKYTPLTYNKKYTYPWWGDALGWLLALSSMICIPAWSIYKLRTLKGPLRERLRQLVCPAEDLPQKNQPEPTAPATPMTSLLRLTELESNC
How it was run: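 The value is pIC50, given as mean ± SEM of three independent experiments, each run in triplicate. Where only two experiments were run, uptake is reported rather than pIC50.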

[2] = target: T2, Sodium- and chloride-dependent GABA transporter 3 (Mus musculus, UniProt P31650); assay: Inhibition of mouse GAT3-mediated [3H]GABA uptake expressed in human HEK cells assessed as specific binding remaining at 1 mM
T2 sequence (P31650 whole entry): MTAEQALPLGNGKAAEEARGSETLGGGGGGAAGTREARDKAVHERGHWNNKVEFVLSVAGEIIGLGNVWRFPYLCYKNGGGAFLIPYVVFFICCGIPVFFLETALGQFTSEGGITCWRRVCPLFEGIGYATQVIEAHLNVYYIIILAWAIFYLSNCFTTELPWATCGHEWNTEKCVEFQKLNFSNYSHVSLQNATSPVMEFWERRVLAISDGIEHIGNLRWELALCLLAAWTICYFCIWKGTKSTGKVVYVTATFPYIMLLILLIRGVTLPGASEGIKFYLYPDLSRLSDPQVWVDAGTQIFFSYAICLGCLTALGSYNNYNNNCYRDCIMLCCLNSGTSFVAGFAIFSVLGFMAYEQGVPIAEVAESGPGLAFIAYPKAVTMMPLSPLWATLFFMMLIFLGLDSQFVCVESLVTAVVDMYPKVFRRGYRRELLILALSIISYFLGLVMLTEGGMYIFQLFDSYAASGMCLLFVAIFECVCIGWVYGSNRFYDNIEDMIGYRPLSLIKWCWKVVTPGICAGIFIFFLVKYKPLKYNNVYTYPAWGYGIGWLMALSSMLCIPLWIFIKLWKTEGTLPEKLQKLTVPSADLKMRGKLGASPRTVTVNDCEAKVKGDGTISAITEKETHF

## COc1ccc(C2(O)CCN(CCCn3c4ccccc4c4ccccc43)CC2)cc1 [1-(3-(9H-carbazol-9-yl)propyl)-4-(4-methoxyphenyl)piperidin-4-ol]
[1]
  IC50: 1.4 µM

## O=C(O)CCCCCCn1ccnc1 [7-Imidazol-1-yl-heptanoic acid; hydrochloride]
[2]
  IC50: 776 µM

## Cc1ccsc1C(=CCCN(C)C1CCCc2o[nH]c(=O)c21)c1sccc1C (stereo not drawn) [4-((4,4-bis(3-methylthiophen-2-yl)but-3-enyl)(methyl)amino)-4,5,6,7-tetrahydrobenzo[d]isoxazol-3-ol]
[1]
  IC50: 22 µM
